Laboratory results taken from ChEMBL document CHEMBL4342471, “Discovery of Thieno[2,3-d]pyrimidine-Based Hydroxamic Acid Derivatives as Bromodomain-Containing Protein 4/Histone Deacetylase Dual Inhibitors Induce Autophagic Cell Death in Colorectal Carcinoma Cells” (J Med Chem, 2020).
Activity calls are given as the source filed them. The rule behind the calls is not given here.

Experiments:
[1] = biological target: T1, Bromodomain-containing protein 4 (Homo sapiens, UniProt O60885); test: Inhibition of human recombinant His-tagged BRD4 BD1 domain using H-SGRGK(Ac)GGK(Ac)GLGK-(Ac)GGAK(Ac)RHRK(Biotin)-OH as substrate preincubated with enzyme for 30 mins followed by substrate addition measured after 30 mins by AlphaScreen assay
HCT-116 [2] = test: Decrease in BRD4 expression in human HCT116 cells at 0.2 to 0.5 uM incubated for 24 hrs by western blot analysis; assay type: functional, cell-based
Mus musculus = test: Increase in LIFR expression in tumor tissue of BALB/cAnNCrl mouse xenografted with human HCT116 cells at 15 to 30 mg/kg, po administered on day 1 to day 19 measured on day 19 by immunohistochemical analysis; assay type: functional, organism-based
Summary of the method: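 HCT-116 xenograft mice were dosed orally at 15 or 30 mg/kg, or 30 mg/kg for reference agents, for 19 days, with vehicle or saline controls. Tumor sections were stained for Ki-67, c-Myc, Ac-H3, BRD4, LC3-II, LIFR and p-STAT3 by immunohistochemistry, and TUNEL staining was used as the apoptosis marker.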

Homo sapiens [3] = species: Homo sapiens; test: Inhibition of BRD4/HDAC in human HCT116 cells assessed as increase in CTF1 mRNA level at 0.5 uM after 24 hrs by RT-PCR analysis; assay type: cell-based
Summary of the method: (§1)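 HCT-116 cells incubated 24 h with test agent (0.5 µM, 2.0 µM or 10 µM depending on compound); IL6, OSM, LIF and CTF1 mRNA levels then quantified.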

Homo sapiens [4] = species: Homo sapiens; test: Inhibition of BRD4/HDAC in human HCT116 cells assessed as increase in LIF mRNA level at 0.5 uM after 24 hrs by RT-PCR analysis; assay type: cell-based; summary of the method: as §1
HCT-116 [5] = test: Induction of apoptosis in human HCT116 cells assessed as early apoptotic cells at 0.5 uM by Annexin-V FITC/propidium iodide staining-based flow cytometry (reference value: 2.8 %); assay type: functional
[6] = biological target: T2, Protein deacetylase HDAC6 (Homo sapiens, UniProt Q9UBN7); test: Inhibition of HDAC6 (unknown origin) using biotinylated histone H3 KAc peptide (1 to 21 residues) as substrate by HTRF assay
T2 sequence (Q9UBN7 whole entry): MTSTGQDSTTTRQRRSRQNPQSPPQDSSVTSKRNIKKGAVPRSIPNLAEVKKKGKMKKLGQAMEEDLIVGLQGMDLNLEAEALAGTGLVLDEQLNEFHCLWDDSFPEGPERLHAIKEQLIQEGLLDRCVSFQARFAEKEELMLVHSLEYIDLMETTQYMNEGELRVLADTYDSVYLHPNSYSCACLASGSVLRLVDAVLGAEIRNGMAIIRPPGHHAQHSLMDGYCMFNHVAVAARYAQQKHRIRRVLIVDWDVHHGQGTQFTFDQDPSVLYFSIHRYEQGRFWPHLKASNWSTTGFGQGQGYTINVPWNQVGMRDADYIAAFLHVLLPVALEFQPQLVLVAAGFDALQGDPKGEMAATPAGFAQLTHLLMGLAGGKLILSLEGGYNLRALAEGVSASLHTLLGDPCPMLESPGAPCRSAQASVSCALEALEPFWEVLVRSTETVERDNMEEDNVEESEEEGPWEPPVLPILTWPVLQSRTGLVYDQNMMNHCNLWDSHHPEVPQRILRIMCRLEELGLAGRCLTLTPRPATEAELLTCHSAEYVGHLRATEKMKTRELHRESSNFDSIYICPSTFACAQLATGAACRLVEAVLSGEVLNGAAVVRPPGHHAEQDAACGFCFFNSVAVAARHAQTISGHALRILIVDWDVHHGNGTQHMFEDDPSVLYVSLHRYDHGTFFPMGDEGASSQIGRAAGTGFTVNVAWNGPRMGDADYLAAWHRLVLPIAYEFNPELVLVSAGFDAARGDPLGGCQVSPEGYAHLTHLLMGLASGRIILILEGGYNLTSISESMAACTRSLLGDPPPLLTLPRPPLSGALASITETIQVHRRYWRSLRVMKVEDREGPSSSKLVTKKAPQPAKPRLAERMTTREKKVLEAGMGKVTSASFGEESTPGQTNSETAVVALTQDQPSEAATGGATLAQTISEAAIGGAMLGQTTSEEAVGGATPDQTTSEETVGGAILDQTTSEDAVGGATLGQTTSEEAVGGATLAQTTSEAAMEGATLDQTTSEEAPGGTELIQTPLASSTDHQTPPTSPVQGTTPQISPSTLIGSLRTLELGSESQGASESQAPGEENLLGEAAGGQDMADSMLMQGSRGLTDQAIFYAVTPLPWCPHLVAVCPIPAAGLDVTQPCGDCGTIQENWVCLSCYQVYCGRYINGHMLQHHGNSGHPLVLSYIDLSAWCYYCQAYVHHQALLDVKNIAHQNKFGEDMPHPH

HCT-116 [7] = test: Induction of apoptosis in human HCT116 cells assessed as late apoptotic cells at 0.2 uM by Annexin-V FITC/propidium iodide staining-based flow cytometry (reference value: 3.51 %); assay type: functional
HCT-116 [8] = test: Induction of apoptosis in human HCT116 cells assessed as late apoptotic cells at 0.5 uM by Annexin-V FITC/propidium iodide staining-based flow cytometry (reference value: 3.51 %); assay type: functional
[9] = biological target: T1, Bromodomain-containing protein 4; test: Inhibition of BRD4 in human HCT116 cells assessed as induction of autophagy by measuring increase in cleavage of LC3-I to LC3-II measured after 24 hrs by Western blot analysis; assay type: cell-based
SW480 = test: Cytotoxicity against human SW480 cells assessed as reduction in cell viability; assay type: functional, cell-based
Summary of the method: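 Antiproliferative IC50 values were measured by MTT assay across a panel of colorectal carcinoma cell lines and normal colorectal epithelial cells.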

[10] = biological target: Bromodomain-containing protein 2 (Homo sapiens, UniProt P25440); test: Inhibition of human recombinant His-tagged BRD2 BD2 domain expressed in Escherichia coli BL21(DE3)-R3-pRARE2 cells by AlphaScreen assay
HCT-116 [11] = test: Induction of cell cycle arrest in human HCT116 cells assessed as cell accumulation at sub-G1 phase at 0.2 to 0.5 uM by flow cytometry; assay type: functional, cell-based
Summary of the method: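 HCT-116 cells treated at 0.2 or 0.5 μM were analysed for cell cycle by flow cytometry, with the sub-G1 population scored.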

[12] = biological target: T1, Bromodomain-containing protein 4; test: Inhibition of BRD4 in human HCT116 cells assessed as induction of autophagic flux by measuring accumulation of LC3-II at 0.5 uM after 24 hrs in presence of auto-phagolysosome inhibitor, bafilomycin-A1 by Western blot analysis; assay type: cell-based
Summary of the method: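 HCT-116 cells received 0.5 μM compound with or without bafilomycin-A1 for 24 hours. LC3 and p62 protein were then analysed by western blot.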

HCT-116 [13] = test: Induction of apoptosis in human HCT116 cells assessed as viable cells at 0.2 uM by Annexin-V FITC/propidium iodide staining-based flow cytometry (reference value: 93.4 %); assay type: functional; conditions: read-out: Activity
[14] = biological target: Bromodomain-containing protein 3 (Homo sapiens, UniProt Q15059); test: Inhibition of human recombinant His-tagged BRD3 BD1 domain expressed in Escherichia coli BL21(DE3)-R3-pRARE2 cells by AlphaScreen assay
Chain of Bromodomain-containing protein 3 (Q15059 whole entry, the tested form may be a part): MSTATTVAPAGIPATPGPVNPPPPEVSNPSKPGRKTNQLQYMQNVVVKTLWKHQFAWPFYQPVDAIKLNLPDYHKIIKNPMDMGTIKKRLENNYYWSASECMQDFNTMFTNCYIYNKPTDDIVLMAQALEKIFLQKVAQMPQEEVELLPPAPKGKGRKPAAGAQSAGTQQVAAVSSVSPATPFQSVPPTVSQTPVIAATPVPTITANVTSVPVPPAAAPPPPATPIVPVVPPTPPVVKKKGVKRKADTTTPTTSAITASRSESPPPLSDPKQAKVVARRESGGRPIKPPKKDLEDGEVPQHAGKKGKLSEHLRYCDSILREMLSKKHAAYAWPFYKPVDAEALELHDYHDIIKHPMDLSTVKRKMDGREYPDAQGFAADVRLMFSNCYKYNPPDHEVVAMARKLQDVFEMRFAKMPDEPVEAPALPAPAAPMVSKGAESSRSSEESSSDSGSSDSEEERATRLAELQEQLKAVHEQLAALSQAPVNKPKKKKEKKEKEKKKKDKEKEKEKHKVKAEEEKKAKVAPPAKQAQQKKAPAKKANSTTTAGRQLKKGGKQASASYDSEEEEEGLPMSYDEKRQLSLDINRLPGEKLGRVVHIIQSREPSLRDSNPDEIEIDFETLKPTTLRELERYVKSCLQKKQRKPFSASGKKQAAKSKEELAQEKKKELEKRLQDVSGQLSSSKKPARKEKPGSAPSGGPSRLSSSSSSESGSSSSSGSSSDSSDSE

Chain of Bromodomain-containing protein 2 (P25440 whole entry, the tested form may be a part): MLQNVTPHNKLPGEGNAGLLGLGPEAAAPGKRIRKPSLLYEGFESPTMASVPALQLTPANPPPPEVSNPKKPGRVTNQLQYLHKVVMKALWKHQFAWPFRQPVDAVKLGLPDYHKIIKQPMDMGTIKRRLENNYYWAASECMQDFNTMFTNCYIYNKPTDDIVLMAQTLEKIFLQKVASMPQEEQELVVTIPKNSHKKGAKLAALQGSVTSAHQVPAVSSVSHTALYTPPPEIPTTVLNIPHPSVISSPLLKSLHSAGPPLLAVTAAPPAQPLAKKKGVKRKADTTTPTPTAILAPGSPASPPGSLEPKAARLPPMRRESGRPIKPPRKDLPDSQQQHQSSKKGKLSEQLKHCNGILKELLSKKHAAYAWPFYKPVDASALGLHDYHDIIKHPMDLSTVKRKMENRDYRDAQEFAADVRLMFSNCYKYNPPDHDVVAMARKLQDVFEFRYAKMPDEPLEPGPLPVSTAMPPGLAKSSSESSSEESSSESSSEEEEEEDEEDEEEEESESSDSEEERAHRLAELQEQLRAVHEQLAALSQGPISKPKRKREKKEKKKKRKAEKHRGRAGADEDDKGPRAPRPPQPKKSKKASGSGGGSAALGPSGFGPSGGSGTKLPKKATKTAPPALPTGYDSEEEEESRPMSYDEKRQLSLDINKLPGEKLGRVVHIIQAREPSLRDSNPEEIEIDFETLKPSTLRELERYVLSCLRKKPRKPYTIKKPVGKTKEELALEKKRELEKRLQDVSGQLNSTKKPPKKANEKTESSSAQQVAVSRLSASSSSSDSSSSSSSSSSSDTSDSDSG

IC50 [1]: 1100 nM
IC50 [6]: 73 nM
inhibition [9]: Dose-dependent effect
IC50 [10]: > 20 µM
inhibition [12]: inactive
IC50 [14]: > 20 µM
SMILES: Cc1cc(-c2nc3sc4c(c3c(=O)[nH]2)CCN(C)C4)cc(C)c1OCCCCCC(=O)NO
inhibition (HCT-116 [2]): Active
Activity (Mus musculus): inactive
inhibition (Homo sapiens [3]): Active
inhibition (Homo sapiens [4]): Active
Activity (HCT-116 [5]): 9.54%
Activity (HCT-116 [7]): 23%
Activity (HCT-116 [8]): 35.8%
Activity (SW480): Active
Activity (HCT-116 [11]): Active
viability at 0.2 µM (HCT-116 [13]): 61.7%
